Calls of active or inactive are those of the source. The rule behind the calls is not given here.
Tests used:
Type in all cases: cell-based
[1] = target: T1, Nuclear factor NF-kappa-B complex (Homo sapiens) (UniProt Q00653+P19838+Q04206); experiment: Inhibition of NF-kappaB (unknown origin) expressed human DLD1 cells assessed as reduction in IL1-beta gene expression pretreated at 13.75 uM for 1 hr by RT-PCR method relative to untreated-control; details: DLD-1
Outline: (§1)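 DLD-1 seeded 5×10^5 cells/mL, grown 24 h, starved 16 h in 0.5% FCS, pretreated with compound 1 h, then stimulated with 10 ng/mL TNF-α, 10 ng/mL IFN-γ, 5 ng/mL IL-1β for 5 h. tnf-α, il-1β, inos mRNA by two-step qRT-PCR, Pfaffl relative quantification, normalised to gapdh; stimulated-untreated control = 100%. Mean ± SEM, three independent experiments.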

DLD-1 [2] = experiment: Inhibition of TNF-alpha/IFN-gamma/IL-1beta-induced human CXCL10 (972 bp) promoter activity expressed in human DLD1 cells assessed as reduction in IL-27 expression pretreated at 27.5 uM for 1 hr prior to 16 hrs cytokine challenge by proteome profiling method relative to untreated-control
Outline: (§2)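 DLD-1 starved 16 h in 0.5% FCS, seeded 5×10^6 cells/mL, pretreated 1 h with compound, then stimulated 16 h with 10 ng/mL TNF-α, 10 ng/mL IFN-γ, 5 ng/mL IL-1β. Supernatant cytokines/chemokines detected on Human Cytokine Array Panel A antibody array.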

DLD-1 [3] = experiment: Inhibition of TNF-alpha/IFN-gamma/IL-1beta-induced human CXCL10 (972 bp) promoter activity expressed in human DLD1 cells assessed as reduction in IL1-beta expression pretreated at 27.5 uM for 1 hr prior to 16 hrs cytokine challenge by proteome profiling method relative to untreated-control; outline: as §2
[4] = target: T2, Signal transducer and activator of transcription 1-alpha/beta (Homo sapiens) (UniProt P42224); experiment: Inhibition of Stat1 (unknown origin) expressed human DLD1 cells assessed as reduction in IL1-beta gene expression pretreated at 13.75 uM for 1 hr by RT-PCR method relative to untreated-control; details: DLD-1; outline: as §1
T2 sequence (whole entry): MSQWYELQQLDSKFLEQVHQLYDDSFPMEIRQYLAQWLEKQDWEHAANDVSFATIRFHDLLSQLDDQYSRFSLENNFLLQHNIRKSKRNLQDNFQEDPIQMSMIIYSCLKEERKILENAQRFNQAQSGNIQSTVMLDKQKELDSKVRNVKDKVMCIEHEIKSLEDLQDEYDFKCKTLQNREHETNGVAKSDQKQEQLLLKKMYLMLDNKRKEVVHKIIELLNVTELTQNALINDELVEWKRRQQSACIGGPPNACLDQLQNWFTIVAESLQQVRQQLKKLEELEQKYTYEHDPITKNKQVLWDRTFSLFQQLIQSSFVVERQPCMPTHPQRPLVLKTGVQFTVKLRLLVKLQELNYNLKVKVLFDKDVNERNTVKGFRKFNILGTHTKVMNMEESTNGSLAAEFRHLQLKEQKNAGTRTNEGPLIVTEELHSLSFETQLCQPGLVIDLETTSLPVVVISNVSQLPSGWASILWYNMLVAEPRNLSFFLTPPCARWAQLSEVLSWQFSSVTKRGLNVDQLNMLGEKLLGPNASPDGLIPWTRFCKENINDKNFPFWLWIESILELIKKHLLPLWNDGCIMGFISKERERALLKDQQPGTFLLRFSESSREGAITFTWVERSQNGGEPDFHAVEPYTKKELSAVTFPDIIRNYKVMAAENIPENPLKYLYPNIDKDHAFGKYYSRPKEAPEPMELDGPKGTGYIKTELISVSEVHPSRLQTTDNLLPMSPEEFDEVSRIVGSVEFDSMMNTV

DLD-1 [5] = experiment: Inhibition of TNF-alpha/IFN-gamma/IL-1beta-induced human CXCL10 (972 bp) promoter activity expressed in human DLD1 cells assessed as reduction in TNF-alpha expression pretreated at 27.5 uM for 1 hr prior to 16 hrs cytokine challenge by proteome profiling method relative to untreated-control; outline: as §2
DLD-1 [6] = experiment: Inhibition of TNF-alpha/IFN-gamma/IL-1beta-induced human CXCL10 (972 bp) promoter activity expressed in human DLD1 cells assessed as CXCL10 gene expression at 27.5 uM after 5 hrs by RT-PCR method relative to untreated-control
Outline: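 Cells starved 16 h (0.5% FCS), compound pretreatment 1 h, then TNF-α 10 ng/mL/IFN-γ 10 ng/mL/IL-1β 5 ng/mL for 5 h. Total RNA analysed by two-step qRT-PCR for cxcl10, gapdh-corrected (Pfaffl); induced vs uninduced and treated-induced vs untreated-induced (100%).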

DLD-1 [7] = experiment: Inhibition of TNF-alpha/IFN-gamma/IL-1beta-induced human CXCL10 (972 bp) promoter activity expressed in human DLD1 cells assessed as reduction in MIF expression pretreated at 27.5 uM for 1 hr prior to 16 hrs cytokine challenge by proteome profiling method relative to untreated-control; outline: as §2
[8] = Cytotoxicity against human DLD1 cells up to 50 uM after 48 hrs by XTT assay; details: dld-1, 48 h
Outline: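 DLD-1 cells (RPMI 1640, 25 mM HEPES, 10% FCS, 37 °C, 5% CO2) exposed to compound for 48 h; viability read as XTT reduction to coloured formazan.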

DLD-1 [9] = experiment: Inhibition of TNF-alpha/IFN-gamma/IL-1beta-induced human CXCL10 (972 bp) promoter activity expressed in human DLD1 cells assessed as reduction in CXCL10 expression pretreated at 131.5 uM for 1 hr prior to 16 hrs cytokine challenge by proteome profiling method relative to untreated-control; outline: as §2
[10] = (§3) Inhibition of TNF-alpha/IFN-gamma/IL-1beta-induced human CXCL10 (972 bp) promoter activity expressed in human DLD1 cells after 24 hrs by luciferase reporter assay; details: DLD-1, 24 h
Outline: (§4)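 DLD-1 in 24-well plates, switched to 0.5% FCS without antibiotics a day before lipofection (Lipofectamine 2000, 0.8 µg plasmid) with 972 bp CXCL10 promoter, NF-κB, GAS/Stat1 or ISRE luciferase reporters plus pRL-CMV. Stimulated 24 h with 10 ng/mL TNF-α, 10 ng/mL IFN-γ, 5 ng/mL IL-1β ± compound; Dual-Glo firefly/Renilla read. Stimulation-only = 100%; mean ± SEM, ≥3 experiments.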

DLD-1 [11] = experiment: as §3; outline: as §4
[12] = target: T1, Nuclear factor NF-kappa-B complex (Homo sapiens); experiment: Inhibition of NF-kappaB (unknown origin) expressed human DLD1 cells assessed as reduction in TNF-alpha gene expression pretreated at 13.75 uM for 1 hr by RT-PCR method relative to untreated-control; details: DLD-1; outline: as §1
[13] = target: T2, Signal transducer and activator of transcription 1-alpha/beta (Homo sapiens); experiment: Inhibition of Stat1 (unknown origin) expressed human DLD1 cells assessed as reduction in TNF-alpha gene expression pretreated at 13.75 uM for 1 hr by RT-PCR method relative to untreated-control; details: DLD-1; outline: as §1
DLD-1 [14] = experiment: Inhibition of TNF-alpha/IFN-gamma/IL-1beta-induced human CXCL10 (972 bp) promoter activity expressed in human DLD1 cells assessed as reduction in CXCL1 expression pretreated at 27.5 uM for 1 hr prior to 16 hrs cytokine challenge by proteome profiling method relative to untreated-control; outline: as §2
DLD-1 [15] = experiment: Inhibition of TNF-alpha/IFN-gamma/IL-1beta-induced human CXCL10 (972 bp) promoter activity expressed in human DLD1 cells assessed as reduction in CXCL10 expression pretreated at 27.5 uM for 1 hr prior to 16 hrs cytokine challenge by proteome profiling method relative to untreated-control; outline: as §2
[16] = target: T2, Signal transducer and activator of transcription 1-alpha/beta (Homo sapiens); experiment: Inhibition of Stat1 (unknown origin) expressed in human DLD1 cells assessed as reduction in iNOS gene expression pretreated at 13.75 uM for 1 hr by RT-PCR method relative to untreated-control; details: DLD-1; outline: as §1
[17] = Inhibition of TNF-alpha/IFN-gamma/IL-1beta-induced human CXCL10 (972 bp) promoter activity expressed in human DLD1 cells after 24 hrs by […]-driven luciferase reporter assay; details: DLD-1, 24 h; outline: as §4
[18] = target: T2, Signal transducer and activator of transcription 1-alpha/beta (Homo sapiens); experiment: Inhibition of Stat1 (unknown origin)-induced human CXCL10 (972 bp) promoter activity expressed in TNF-alpha/IFN-gamma/IL-1beta-stimulated human DLD1 cells after 24 hrs by luciferase reporter assay; details: DLD-1; outline: as §4
[19] = target: T1, Nuclear factor NF-kappa-B complex (Homo sapiens); experiment: Inhibition of NF-kappaB (unknown origin) expressed human DLD1 cells assessed as reduction in iNOS gene expression pretreated at 13.75 uM for 1 hr by RT-PCR method relative to untreated-control; details: DLD-1; outline: as §1
DLD-1 [20] = experiment: Inhibition of TNF-alpha/IFN-gamma/IL-1beta-induced human CXCL10 (972 bp) promoter activity expressed in human DLD1 cells assessed as reduction in IL8 expression pretreated at 27.5 uM for 1 hr prior to 16 hrs cytokine challenge by proteome profiling method relative to untreated-control; outline: as §2

T1 sequence (P19838 whole entry, looked up): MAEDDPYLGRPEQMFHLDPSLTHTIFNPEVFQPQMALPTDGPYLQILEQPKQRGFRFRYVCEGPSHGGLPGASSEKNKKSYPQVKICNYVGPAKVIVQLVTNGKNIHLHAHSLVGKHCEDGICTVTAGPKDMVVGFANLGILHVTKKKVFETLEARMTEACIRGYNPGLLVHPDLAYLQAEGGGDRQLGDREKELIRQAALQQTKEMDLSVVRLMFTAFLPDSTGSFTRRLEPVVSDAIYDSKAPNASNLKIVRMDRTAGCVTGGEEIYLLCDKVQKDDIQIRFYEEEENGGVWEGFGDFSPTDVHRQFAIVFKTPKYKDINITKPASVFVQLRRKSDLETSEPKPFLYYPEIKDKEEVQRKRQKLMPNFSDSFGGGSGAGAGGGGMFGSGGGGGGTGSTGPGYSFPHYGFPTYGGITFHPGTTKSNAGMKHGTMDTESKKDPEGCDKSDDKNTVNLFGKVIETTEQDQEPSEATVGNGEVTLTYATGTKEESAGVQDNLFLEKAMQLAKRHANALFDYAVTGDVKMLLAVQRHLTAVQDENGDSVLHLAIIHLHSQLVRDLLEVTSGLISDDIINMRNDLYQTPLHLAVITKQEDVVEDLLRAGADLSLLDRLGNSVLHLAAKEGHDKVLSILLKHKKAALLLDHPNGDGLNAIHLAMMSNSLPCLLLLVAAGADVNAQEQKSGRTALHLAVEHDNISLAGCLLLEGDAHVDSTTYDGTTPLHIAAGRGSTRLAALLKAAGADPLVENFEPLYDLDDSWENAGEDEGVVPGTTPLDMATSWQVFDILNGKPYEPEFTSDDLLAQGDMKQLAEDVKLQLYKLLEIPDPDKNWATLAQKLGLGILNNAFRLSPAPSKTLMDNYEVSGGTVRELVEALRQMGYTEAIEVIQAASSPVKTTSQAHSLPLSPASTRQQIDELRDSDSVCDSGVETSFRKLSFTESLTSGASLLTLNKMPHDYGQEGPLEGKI
T1 sequence (Q00653 whole entry, looked up): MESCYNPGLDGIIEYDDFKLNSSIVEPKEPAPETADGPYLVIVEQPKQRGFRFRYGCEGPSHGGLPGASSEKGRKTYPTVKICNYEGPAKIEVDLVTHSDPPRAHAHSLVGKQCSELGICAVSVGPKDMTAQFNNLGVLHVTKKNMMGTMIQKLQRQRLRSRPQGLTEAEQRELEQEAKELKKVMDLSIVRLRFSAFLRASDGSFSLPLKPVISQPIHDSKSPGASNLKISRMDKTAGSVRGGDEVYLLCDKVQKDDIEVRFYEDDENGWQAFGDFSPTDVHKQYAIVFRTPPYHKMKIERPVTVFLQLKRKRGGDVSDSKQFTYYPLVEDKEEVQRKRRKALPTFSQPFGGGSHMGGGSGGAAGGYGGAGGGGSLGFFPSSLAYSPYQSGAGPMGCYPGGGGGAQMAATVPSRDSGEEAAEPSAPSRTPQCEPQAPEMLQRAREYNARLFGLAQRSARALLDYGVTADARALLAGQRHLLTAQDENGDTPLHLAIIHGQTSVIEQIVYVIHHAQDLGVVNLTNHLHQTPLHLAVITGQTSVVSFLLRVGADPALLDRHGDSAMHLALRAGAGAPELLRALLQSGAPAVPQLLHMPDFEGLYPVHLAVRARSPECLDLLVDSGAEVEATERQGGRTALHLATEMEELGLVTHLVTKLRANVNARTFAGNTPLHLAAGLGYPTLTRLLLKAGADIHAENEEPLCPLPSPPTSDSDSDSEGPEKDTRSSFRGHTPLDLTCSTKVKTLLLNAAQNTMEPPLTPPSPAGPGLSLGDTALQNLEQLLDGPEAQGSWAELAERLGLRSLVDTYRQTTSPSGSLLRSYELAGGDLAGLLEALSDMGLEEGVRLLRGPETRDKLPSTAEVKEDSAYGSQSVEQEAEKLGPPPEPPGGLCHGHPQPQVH
T1 sequence (Q04206 whole entry, looked up): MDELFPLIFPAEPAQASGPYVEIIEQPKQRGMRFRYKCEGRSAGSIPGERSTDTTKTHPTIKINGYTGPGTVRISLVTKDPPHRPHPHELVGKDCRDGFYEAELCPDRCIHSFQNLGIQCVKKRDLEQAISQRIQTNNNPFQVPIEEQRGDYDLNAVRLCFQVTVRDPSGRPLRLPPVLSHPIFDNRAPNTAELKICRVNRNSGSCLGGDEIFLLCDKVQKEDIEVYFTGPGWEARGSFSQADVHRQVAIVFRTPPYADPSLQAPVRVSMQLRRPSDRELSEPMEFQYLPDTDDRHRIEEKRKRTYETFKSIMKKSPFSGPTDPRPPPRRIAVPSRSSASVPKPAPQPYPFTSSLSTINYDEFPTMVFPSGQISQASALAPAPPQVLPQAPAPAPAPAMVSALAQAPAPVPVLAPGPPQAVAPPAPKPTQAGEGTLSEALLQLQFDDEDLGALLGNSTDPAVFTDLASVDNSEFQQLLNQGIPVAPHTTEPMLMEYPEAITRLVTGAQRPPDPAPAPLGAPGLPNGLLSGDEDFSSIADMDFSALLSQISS

CCCCCC(=O)O[C@@H]1C=C2COC(=O)C2(O)[C@@]2(C)CCCC(C)(C)[C@H]12 (stereo not given in full)
inhibition [1]: Active
inhibition (DLD-1 [2]): Active
inhibition (DLD-1 [3]): Active
inhibition [4]: Active
inhibition (DLD-1 [5]): Active
inhibition (DLD-1 [6]): Active
inhibition (DLD-1 [7]): Active
Activity [8]: Non-toxic
inhibition (DLD-1 [9]): Active
IC50 [10]: 12.4 µM
inhibition (DLD-1 [11]): Dose-dependent effect
inhibition [12]: Active
inhibition [13]: Active
inhibition (DLD-1 [14]): Active
inhibition (DLD-1 [15]): Active
inhibition [16]: Active
IC50 [17]: 14.3 µM
inhibition [18]: Dose-dependent effect
inhibition [19]: Active
inhibition (DLD-1 [20]): Active

Source: ChEMBL document CHEMBL3259588, “Anti-inflammatory drimane sesquiterpene lactones from an Aspergillus species” (Bioorg Med Chem, 2014)
